Square brackets hold non-standard residues; d marks the D form. Peptide text beside a SMILES is read from it. hPhe = N[C@@H](CCc1ccccc1)C(=O)O; Nle = CCCC[C@H](N)C(=O)O
Key:
[1] = biological target: Melanocyte-stimulating hormone receptor (Mus musculus, UniProt Q01727); experiment: Agonist activity at mouse MC1R expressed in HEK293 cells incubated for 2 hrs by AlphaScreen cAMP assay; format: functional, cell-based
Procedure, shortened: (§1)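 HEK293 cells stably expressing mouse MC1R, about 90% confluent, were detached with Versene and suspended at 10,000 cells/μL in stimulation buffer (HBSS, 0.5 mM IBMX, 5 mM HEPES, 0.1% BSA, pH 7.4) with anti-cAMP acceptor beads. Compound was added for 2 h at room temperature in the dark, then donor beads/biotinylated cAMP in lysis buffer for 2 h, followed by AlphaScreen read. Doses went up to 100 μM in duplicate wells, ≥3 experiments. EC50 came from nonlinear regression, with efficacy as a percent of NDP-MSH.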

[2] = biological target: Melanocyte-stimulating hormone receptor (Mus musculus) (UniProt Q01727); experiment: Agonist activity at mouse MC1R expressed in HEK293 cells at 100 uM incubated for 2 hrs by AlphaScreen cAMP assay relative to NDP-MSH; format: functional, cell-based; procedure, shortened: as §1
[3] = biological target: Melanocortin receptor 5 (Mus musculus, UniProt P41149); experiment: Inverse agonist activity at mouse MC5R expressed in HEK293 cells incubated for 2 hrs by AlphaScreen cAMP assay; format: functional, cell-based
Procedure, shortened: (§2)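 In the mouse MC5R HEK293 stable line, cells in IBMX-containing stimulation buffer with anti-cAMP acceptor beads were exposed to compound at up to 100 μM for 2 h at room temperature in the dark. Donor beads/biotinylated cAMP were then added for 2 h before AlphaScreen reading. Signal was normalized to basal response to give a percent difference from basal. Duplicate wells, ≥3 independent experiments.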

[4] = biological target: Melanocortin receptor 5 (Mus musculus) (UniProt P41149); experiment: Inverse agonist activity at mouse MC5R expressed in HEK293 cells at 100 uM incubated for 2 hrs by AlphaScreen cAMP assay; format: functional, cell-based; procedure, shortened: as §2
[5] = biological target: Melanocortin receptor 3 (Mus musculus) (UniProt P33033); experiment: Agonist activity at mouse MC3R expressed in HEK293 cells at 100 uM incubated for 2 hrs by AlphaScreen cAMP assay relative to untreated control; format: functional, cell-based
[6] = biological target: Melanocortin receptor 4 (Mus musculus) (UniProt P56450); experiment: Agonist activity at mouse MC4R expressed in HEK293 cells at 100 uM incubated for 2 hrs by AlphaScreen cAMP assay relative to untreated control; format: functional, cell-based
[7] = biological target: Melanocortin receptor 3 (Mus musculus, UniProt P33033); experiment: Antagonist activity at mouse MC3R expressed in HEK293 cells assessed as reduction in NDP-MSH-induced response incubated for 2 hrs by AlphaScreen cAMP assay based Schild analysis; format: functional, cell-based; conditions: read-out: pA2 (converted)
[8] = biological target: Melanocortin receptor 4 (Mus musculus, UniProt P56450); experiment: Antagonist activity at mouse MC4R expressed in HEK293 cells assessed as reduction in NDP-MSH-induced response incubated for 2 hrs by AlphaScreen cAMP assay based Schild analysis; format: functional, cell-based; conditions: read-out: pA2 (converted)
[9] = organism: Mus musculus; experiment: Selectivity index, ratio of pA2 for antagonist activity at mouse MC3R expressed in HEK293 cells to pA2 for antagonist activity at mouse MC4R expressed in HEK293 cells; format: cell-based

Chain of Melanocyte-stimulating hormone receptor (Q01727 whole entry): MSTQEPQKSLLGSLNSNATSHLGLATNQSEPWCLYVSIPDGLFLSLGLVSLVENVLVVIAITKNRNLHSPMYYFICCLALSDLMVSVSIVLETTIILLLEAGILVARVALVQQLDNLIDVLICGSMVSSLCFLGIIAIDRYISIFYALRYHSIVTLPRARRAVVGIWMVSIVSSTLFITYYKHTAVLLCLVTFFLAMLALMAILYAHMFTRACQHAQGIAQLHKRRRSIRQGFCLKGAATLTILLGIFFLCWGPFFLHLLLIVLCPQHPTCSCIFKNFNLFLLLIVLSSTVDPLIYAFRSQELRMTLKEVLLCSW
Chain of Melanocyte-stimulating hormone receptor (Mus musculus) (Q01727 whole entry, looked up): as the sequence (Q01727 whole entry) above
Chain of Melanocortin receptor 5 (P41149 whole entry): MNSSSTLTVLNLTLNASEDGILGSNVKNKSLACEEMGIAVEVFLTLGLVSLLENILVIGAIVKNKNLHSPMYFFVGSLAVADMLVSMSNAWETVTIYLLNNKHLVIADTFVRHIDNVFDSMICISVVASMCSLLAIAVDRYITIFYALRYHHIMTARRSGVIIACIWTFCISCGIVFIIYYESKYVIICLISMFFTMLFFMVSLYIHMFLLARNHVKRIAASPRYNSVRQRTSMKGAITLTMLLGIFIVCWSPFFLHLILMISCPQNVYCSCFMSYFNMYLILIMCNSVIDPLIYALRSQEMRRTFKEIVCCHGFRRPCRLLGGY
Chain of Melanocortin receptor 5 (Mus musculus) (P41149 whole entry): as above
Chain of Melanocortin receptor 4 (Mus musculus) (P56450 whole entry): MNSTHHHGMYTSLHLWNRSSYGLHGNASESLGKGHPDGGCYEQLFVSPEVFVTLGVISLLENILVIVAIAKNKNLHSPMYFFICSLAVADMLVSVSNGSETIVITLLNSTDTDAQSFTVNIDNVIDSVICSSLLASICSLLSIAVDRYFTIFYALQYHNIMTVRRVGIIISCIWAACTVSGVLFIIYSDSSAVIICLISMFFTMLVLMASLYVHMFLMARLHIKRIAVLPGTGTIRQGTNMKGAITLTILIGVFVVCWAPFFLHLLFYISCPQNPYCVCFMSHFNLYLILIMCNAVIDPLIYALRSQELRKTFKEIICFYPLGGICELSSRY
Chain of Melanocortin receptor 4 (P56450 whole entry): as above
Chain of Melanocortin receptor 3 (Mus musculus) (P33033 whole entry): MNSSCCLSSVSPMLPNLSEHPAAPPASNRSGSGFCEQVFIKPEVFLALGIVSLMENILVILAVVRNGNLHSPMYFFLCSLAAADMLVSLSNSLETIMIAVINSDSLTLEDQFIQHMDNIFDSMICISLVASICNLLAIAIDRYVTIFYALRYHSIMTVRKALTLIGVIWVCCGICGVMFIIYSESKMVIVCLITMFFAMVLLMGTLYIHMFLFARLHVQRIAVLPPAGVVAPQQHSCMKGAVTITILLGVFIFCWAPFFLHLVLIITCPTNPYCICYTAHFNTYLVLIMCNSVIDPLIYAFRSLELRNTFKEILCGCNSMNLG
Chain of Melanocortin receptor 3 (P33033 whole entry): as above

Compound	EC50 [1]	Activity [2]	EC50 [3]	Activity [4]	Activity [5]	Activity [6]	Kb [7]	Kb [8]	Ratio [9]
N=C(N)NCCC[C@@H]1NC(=O)[C@H](Cc2ccccc2)NC(=O)[C@H](Cc2ccccc2)NC(=O)[C@H](CCCNC(=N)N)NC(=O)[C@@H]2CCCN2C(=O)[C@H]2CCCN2C(=O)[C@H](Cc2ccccc2)NC(=O)[C@H](CO)NC1=O	> 100000 nM	< 20%	> 100000 nM	< 20%	< 20%	< 20%	79.4 nM	1 nM	79
CCCC[C@@H]1NC(=O)[C@H](C)NC(=O)[C@H](CN)NC(=O)[C@H](Cc2ccccc2)NC(=O)[C@H](Cc2ccccc2)NC(=O)[C@H](CCCNC(=N)N)NC(=O)[C@@H]2CCCN2C(=O)[C@H]2CCCN2C1=O	190 nM		> 100000 nM	< 20%	< 20%	< 20%	79.4 nM	1 nM	79
CCCC[C@@H]1NC(=O)[C@H](C)NC(=O)[C@H](CC(N)=O)NC(=O)[C@H](CCc2ccccc2)NC(=O)[C@H](Cc2ccccc2)NC(=O)[C@H](CCCNC(=N)N)NC(=O)[C@@H]2CCCN2C(=O)[C@H]2CCCN2C1=O	> 100000 nM	< 20%	> 100000 nM	< 20%	< 20%	< 20%	631 nM	2.51 nM	250
N=C(N)NCCC[C@@H]1NC(=O)[C@@H]2CCCN2C(=O)[C@H]2CCCN2C(=O)[C@H](Cc2ccccc2)NC(=O)[C@H](CO)NC(=O)[C@H](CN)NC(=O)[C@H](CCc2ccccc2)NC(=O)[C@H](Cc2ccccc2)NC1=O		40%	> 100000 nM	< 20%	< 20%	< 20%	63.1 nM	0.631 nM	120
N=C(N)NCCC[C@@H]1NC(=O)[C@@H]2CCCN2C(=O)[C@H]2CCCN2C(=O)[C@H](Cc2ccccc2)NC(=O)[C@H](CO)NC(=O)[C@H](CC(N)=O)NC(=O)[C@H](CCc2ccccc2)NC(=O)[C@H](Cc2ccccc2)NC1=O		40%	> 100000 nM	< 20%	< 20%	< 20%	316 nM	2.51 nM	130
C[C@@H]1NC(=O)[C@H](CCCNC(=N)N)NC(=O)[C@H](CCc2ccccc2)NC(=O)[C@H](Cc2ccccc2)NC(=O)[C@H](CCCNC(=N)N)NC(=O)[C@@H]2CCCN2C(=O)[C@H]2CCCN2C(=O)[C@H](Cc2ccccc2)NC1=O (cyclo(RF[hPhe]RAF[dP]P))		25%	> 100000 nM	< 20%	< 20%	< 20%	10 nM	1.26 nM	8
N=C(N)NCCC[C@@H]1NC(=O)[C@H](CCc2ccccc2)NC(=O)[C@H](Cc2ccccc2)NC(=O)[C@H](CCCNC(=N)N)NC(=O)[C@@H]2CCCN2C(=O)[C@H]2CCCN2C(=O)[C@H](Cc2ccccc2)NC(=O)[C@H](CO)NC1=O (cyclo(RF[hPhe]RSF[dP]P))		30%	> 100000 nM	< 20%	< 20%	< 20%	20 nM	1.58 nM	13
CCCC[C@@H]1NC(=O)[C@H](CO)NC(=O)[C@H](CCCNC(=N)N)NC(=O)[C@H](CCc2ccccc2)NC(=O)[C@H](Cc2ccccc2)NC(=O)[C@H](CCCNC(=N)N)NC(=O)[C@@H]2CCCN2C(=O)[C@H]2CCCN2C1=O (cyclo(RF[hPhe]RS[Nle][dP]P))	400 nM		> 100000 nM	< 20%	< 20%	< 20%	12.6 nM	0.316 nM	37

From ChEMBL document CHEMBL4145669 (J Med Chem, 2018)
